Experimental data as given in ChEMBL document CHEMBL4219109, “Design, synthesis and biological evaluation of novel hydroxamic acid based histone deacetylase 6 selective inhibitors bearing phenylpyrazol scaffold as surface recognition motif” (Bioorg Med Chem, 2018).

Tests used:
Histone deacetylase = assay: Inhibition of HDAC in human HeLa nuclear extract using Boc-Lys-(Ac)-AMC as substrate preincubated for 15 mins followed by substrate addition measured after 60 mins by fluorescence assay; type: protein assay
[1] = biological target: Histone deacetylase 3/Nuclear receptor corepressor 2 (HDAC3/NCoR2) (Homo sapiens, UniProt O15379); assay: Inhibition of full length recombinant human C-terminal His-tagged HDAC3/N-terminal GST-tagged NCOR2 (395 to 489 residues) expressed in baculovirus infected sf9 cells using Boc-Lys-(Ac)-AMC as substrate preincubated for 15 mins followed by substrate addition measured after 60 mins by fluorescence assay
Histone deacetylase 1 = Histone deacetylase 1 (Homo sapiens, UniProt Q13547); assay: Inhibition of full length recombinant human C-terminal FLAG/His-tagged HDAC1 expressed in baculovirus infected sf9 cells using Boc-Lys-(Ac)-AMC as substrate preincubated for 15 mins followed by substrate addition measured after 60 mins by fluorescence assay
Histone deacetylase 8 = biological target: T1, Histone deacetylase 8 (Homo sapiens, UniProt Q9BY41); assay: Inhibition of full length recombinant human C-terminal His-tagged HDAC8 expressed in baculovirus infected sf9 cells using Boc-Lys-(TFA)-AMC as substrate preincubated for 15 mins followed by substrate addition measured after 60 mins by fluorescence assay
T1 sequence (Q9BY41 whole entry): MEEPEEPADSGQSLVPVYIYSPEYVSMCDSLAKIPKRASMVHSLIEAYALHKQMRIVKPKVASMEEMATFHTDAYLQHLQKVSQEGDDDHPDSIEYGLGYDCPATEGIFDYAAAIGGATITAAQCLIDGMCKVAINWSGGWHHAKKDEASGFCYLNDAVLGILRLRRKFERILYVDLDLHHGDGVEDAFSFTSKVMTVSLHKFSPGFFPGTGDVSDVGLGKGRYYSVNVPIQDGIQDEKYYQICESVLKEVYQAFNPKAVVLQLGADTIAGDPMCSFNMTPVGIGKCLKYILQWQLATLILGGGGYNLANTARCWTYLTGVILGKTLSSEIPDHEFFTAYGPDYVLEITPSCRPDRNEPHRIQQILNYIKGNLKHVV

HepG2 = assay: Antiproliferative activity against human HepG2 cells after 96 hrs by MTT assay; type: functional
Outline: (§1)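 Cells from Shanghai Cell Bank; A549 grown in high-glucose DMEM and HepG2 in MEM, both with 10% FBS plus penicillin/streptomycin, at 37°C in 5% CO₂. Seeded at 1.5-3.5×10⁴ cells/well for 24 h, then given graded compound concentrations for 96 h. MTT solution (2 mg/mL) added for 4 h, formazan dissolved in DMSO, A570 read. Growth expressed as treated/untreated cell number ratio.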

A549 = assay: Antiproliferative activity against human A549 cells after 96 hrs by MTT assay; type: functional; outline: as §1
Histone deacetylase 2 = Histone deacetylase 2 (Homo sapiens, UniProt Q92769); assay: Inhibition of full length recombinant human C-terminal His-tagged HDAC2 expressed in baculovirus infected sf9 cells using Boc-Lys-(Ac)-AMC as substrate preincubated for 15 mins followed by substrate addition measured after 60 mins by fluorescence assay
[2] = biological target: T2, Protein deacetylase HDAC6 (Homo sapiens, UniProt Q9UBN7); assay: Inhibition of full length recombinant human N-terminal GST-tagged HDAC6 expressed in baculovirus infected sf9 cells using Boc-Lys-(Ac)-AMC as substrate preincubated for 15 mins followed by substrate addition measured after 60 mins by fluorescence assay
T2 sequence (Q9UBN7 whole entry): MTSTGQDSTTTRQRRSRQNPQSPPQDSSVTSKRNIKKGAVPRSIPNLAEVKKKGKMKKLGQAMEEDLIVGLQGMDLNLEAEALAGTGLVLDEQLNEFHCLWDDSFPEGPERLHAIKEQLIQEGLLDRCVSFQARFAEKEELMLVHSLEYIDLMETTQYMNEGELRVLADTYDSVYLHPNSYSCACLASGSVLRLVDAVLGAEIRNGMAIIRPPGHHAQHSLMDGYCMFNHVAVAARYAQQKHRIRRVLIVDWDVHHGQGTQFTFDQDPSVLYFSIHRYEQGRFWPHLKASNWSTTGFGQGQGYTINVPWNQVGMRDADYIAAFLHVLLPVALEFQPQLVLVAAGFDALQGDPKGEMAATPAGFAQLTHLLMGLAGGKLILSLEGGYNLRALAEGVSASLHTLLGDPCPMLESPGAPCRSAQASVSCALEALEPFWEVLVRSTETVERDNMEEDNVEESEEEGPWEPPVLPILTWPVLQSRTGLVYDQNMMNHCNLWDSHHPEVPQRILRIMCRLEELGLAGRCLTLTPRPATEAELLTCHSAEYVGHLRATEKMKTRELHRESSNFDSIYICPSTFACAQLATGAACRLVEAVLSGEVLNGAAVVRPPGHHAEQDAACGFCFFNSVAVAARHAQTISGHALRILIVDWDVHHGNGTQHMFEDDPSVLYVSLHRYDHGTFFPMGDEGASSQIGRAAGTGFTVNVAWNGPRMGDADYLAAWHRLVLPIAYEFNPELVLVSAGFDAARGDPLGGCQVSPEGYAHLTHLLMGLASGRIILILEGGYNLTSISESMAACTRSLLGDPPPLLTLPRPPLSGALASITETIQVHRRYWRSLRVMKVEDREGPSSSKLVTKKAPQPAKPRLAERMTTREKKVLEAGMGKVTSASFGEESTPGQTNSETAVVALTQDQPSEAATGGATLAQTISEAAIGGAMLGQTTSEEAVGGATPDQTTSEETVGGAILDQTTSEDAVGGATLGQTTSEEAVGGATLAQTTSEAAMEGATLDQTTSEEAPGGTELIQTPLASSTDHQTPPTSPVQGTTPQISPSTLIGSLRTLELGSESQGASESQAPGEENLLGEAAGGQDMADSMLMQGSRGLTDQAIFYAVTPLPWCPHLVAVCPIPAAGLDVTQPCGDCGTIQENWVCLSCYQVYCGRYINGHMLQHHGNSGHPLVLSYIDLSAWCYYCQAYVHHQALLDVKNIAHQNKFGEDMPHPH

Sequence of Histone deacetylase 3/Nuclear receptor corepressor 2 (HDAC3/NCoR2) (O15379 whole entry, the tested form may be a part): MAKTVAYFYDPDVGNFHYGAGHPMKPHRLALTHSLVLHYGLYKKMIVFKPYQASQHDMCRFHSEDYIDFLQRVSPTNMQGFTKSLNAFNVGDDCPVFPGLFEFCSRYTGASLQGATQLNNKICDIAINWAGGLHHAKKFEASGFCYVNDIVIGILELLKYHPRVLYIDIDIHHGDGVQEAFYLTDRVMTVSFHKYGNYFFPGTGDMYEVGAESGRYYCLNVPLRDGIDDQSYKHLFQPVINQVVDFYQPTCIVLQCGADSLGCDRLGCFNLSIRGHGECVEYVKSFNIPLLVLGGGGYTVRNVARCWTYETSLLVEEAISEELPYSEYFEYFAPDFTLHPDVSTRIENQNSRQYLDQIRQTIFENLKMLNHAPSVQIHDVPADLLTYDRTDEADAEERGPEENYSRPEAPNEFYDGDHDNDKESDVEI
Sequence of Histone deacetylase 3/Nuclear receptor corepressor 2 (HDAC3/NCoR2) (Q9Y618 whole entry, further chain, the tested form may be a part): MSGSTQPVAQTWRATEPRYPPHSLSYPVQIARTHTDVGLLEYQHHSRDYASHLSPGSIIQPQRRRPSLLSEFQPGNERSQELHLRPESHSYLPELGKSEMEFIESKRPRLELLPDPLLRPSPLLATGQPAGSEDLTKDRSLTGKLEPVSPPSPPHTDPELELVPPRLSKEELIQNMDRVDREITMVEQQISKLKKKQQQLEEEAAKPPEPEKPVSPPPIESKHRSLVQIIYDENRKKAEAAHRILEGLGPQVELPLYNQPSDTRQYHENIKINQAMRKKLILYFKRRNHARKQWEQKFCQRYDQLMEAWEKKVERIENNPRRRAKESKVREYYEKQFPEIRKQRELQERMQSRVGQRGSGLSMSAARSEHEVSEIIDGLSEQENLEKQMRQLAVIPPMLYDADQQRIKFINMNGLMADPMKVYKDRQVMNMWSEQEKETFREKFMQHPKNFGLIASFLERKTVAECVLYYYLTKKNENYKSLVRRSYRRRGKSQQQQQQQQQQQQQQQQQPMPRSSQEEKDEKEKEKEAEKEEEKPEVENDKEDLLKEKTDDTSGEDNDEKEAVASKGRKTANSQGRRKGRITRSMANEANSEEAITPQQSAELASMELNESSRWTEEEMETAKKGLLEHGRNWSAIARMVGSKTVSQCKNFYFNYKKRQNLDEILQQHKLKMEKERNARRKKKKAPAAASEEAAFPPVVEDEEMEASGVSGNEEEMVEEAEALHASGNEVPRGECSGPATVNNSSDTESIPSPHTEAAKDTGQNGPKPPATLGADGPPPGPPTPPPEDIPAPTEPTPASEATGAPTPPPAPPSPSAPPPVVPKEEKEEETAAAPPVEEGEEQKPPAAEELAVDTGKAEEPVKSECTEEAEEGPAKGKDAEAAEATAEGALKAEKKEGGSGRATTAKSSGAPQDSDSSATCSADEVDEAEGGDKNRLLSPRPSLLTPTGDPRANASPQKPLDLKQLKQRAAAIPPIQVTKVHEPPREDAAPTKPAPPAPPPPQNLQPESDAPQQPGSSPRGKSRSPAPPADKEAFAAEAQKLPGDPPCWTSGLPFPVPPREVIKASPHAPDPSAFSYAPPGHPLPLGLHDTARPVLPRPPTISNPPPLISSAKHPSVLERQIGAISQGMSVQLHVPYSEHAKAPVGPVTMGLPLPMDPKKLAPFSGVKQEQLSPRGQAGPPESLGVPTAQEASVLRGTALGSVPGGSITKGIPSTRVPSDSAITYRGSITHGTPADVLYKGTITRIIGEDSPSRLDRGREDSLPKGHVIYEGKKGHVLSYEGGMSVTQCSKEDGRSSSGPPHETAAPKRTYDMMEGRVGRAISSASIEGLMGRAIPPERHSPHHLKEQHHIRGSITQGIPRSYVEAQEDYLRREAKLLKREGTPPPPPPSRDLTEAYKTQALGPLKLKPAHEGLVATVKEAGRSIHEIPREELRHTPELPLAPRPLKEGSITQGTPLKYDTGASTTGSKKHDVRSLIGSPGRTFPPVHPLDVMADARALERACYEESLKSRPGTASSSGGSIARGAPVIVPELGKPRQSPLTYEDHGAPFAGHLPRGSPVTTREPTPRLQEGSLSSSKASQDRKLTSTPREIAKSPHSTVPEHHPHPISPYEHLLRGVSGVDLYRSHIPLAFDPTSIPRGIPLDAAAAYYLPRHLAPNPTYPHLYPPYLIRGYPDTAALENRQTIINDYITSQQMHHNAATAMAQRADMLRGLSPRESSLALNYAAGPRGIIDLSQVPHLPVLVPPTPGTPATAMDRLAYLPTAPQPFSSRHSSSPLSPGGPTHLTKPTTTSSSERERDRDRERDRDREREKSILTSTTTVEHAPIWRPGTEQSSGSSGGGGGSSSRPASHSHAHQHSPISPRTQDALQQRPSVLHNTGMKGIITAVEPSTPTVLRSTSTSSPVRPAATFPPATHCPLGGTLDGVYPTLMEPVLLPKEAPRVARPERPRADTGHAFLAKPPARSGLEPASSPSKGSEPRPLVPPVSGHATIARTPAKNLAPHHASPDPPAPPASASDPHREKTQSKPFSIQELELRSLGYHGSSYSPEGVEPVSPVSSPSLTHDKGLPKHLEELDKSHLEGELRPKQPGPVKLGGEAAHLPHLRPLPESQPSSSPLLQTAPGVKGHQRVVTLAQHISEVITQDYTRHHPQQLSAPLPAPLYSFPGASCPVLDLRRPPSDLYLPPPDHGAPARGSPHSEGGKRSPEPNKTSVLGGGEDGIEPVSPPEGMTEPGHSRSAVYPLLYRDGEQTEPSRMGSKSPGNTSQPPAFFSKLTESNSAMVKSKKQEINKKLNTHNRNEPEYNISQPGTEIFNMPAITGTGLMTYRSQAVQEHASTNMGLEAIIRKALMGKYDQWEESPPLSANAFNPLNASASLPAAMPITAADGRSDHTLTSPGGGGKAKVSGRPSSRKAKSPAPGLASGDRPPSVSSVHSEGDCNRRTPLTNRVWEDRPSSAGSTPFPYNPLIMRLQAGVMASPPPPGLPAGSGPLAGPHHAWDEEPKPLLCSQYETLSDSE
Sequence of Histone deacetylase 2 (Q92769 whole entry): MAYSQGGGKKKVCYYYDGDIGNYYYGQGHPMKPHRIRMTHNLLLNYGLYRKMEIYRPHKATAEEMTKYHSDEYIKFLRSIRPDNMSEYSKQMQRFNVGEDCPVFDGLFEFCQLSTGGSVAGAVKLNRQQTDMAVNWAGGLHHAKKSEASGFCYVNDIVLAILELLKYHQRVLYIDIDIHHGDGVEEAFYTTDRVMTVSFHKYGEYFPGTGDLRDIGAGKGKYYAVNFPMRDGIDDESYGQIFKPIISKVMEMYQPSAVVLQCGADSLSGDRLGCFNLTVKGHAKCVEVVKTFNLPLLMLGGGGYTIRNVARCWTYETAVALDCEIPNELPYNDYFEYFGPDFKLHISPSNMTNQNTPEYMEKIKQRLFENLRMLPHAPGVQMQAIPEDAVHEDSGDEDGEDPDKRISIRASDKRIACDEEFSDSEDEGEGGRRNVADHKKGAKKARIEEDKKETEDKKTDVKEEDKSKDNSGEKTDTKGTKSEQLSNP
Sequence of Histone deacetylase 1 (Q13547 whole entry): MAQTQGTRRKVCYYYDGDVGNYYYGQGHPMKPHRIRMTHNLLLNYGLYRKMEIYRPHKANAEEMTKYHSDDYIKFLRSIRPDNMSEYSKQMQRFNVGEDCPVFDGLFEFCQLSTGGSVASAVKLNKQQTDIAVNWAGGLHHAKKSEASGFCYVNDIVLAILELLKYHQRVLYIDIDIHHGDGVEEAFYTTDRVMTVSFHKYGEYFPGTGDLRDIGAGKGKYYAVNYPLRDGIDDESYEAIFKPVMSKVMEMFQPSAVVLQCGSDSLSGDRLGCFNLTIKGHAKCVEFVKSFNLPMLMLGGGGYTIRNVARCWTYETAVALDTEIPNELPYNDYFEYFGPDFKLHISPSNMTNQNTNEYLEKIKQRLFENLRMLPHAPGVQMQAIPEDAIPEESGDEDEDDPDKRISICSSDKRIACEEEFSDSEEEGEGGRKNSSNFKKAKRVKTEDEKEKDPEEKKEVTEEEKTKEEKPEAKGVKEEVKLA

| SMILES | IC50 (Histone deacetylase) | IC50 [1] | IC50 (Histone deacetylase 1) | IC50 (Histone deacetylase 8) | GI50 (HepG2; Homo sapiens, HepG2, 96 h) | GI50 (A549; Homo sapiens, A549, 96 h) | IC50 (Histone deacetylase 2) | IC50 [2] | GI50 (HepG2) | GI50 (A549) |
| --- | --- | --- | --- | --- | --- | --- | --- | --- | --- | --- |
| Cc1ccc(-c2cc(C(F)(F)F)n(CCc3ccc(C(=O)NO)cc3)n2)cc1 | 0.121 µM | 0.08 µM | 0.352 µM | > 5 µM | 27.6 µM | > 100 µM | 0.549 µM | 0.078 µM |  |  |
| Cc1cc(-c2ccc3c(c2)OCO3)n(Cc2ccc(C(=O)NO)cc2)n1 | 0.016 µM | 0.092 µM | 0.43 µM | > 5 µM | 16.5 µM | 23.2 µM | 0.135 µM | 0.036 µM |  |  |
| CCCc1cc(-c2ccc(F)cc2)nn1Cc1ccc(C(=O)NO)cc1 | 0.476 µM | 0.29 µM | 0.541 µM | > 5 µM | 16.8 µM | 15.2 µM | 0.362 µM | 0.107 µM |  |  |
| O=C(CCCCCNC(=O)c1cc(-c2ccc(F)cc2)[nH]n1)NO | 0.058 µM | 0.036 µM | 0.066 µM | 3.71 µM | 47.6 µM | 7.09 µM | 0.042 µM | 0.029 µM |  |  |
| Cc1ccc(-c2cc(C(F)(F)F)nn2Cc2ccc(C(=O)NO)cc2)cc1 | 0.231 µM | 0.128 µM | 0.925 µM | > 5 µM | 7.5 µM | 10.6 µM | 1.22 µM | 0.027 µM |  |  |
| Cc1ccc(-c2cc(C)nn2Cc2ccc(C(=O)NO)cc2)cc1 | 0.022 µM | 0.053 µM | 0.694 µM | > 5 µM | 13.3 µM | 12.4 µM | 0.076 µM | 0.029 µM |  |  |
| Cc1ccc(-c2cc(C(F)(F)F)nn2-c2ccc(S(N)(=O)=O)cc2)cc1 [CELECOXIB] | 1.637 µM |  | 1.19 µM |  |  |  |  | 0.643 µM |  |  |
| O=C(CCCCCCC(=O)Nc1ccccc1)NO [VORINOSTAT] |  |  |  |  |  |  |  |  | 22 µM | 5.02 µM |
| O=C(NO)c1ccc(Cn2nc(Cc3ccccc3)cc2-c2ccc(F)cc2)cc1 | > 5 µM | > 5 µM | > 5 µM | > 5 µM |  |  | > 5 µM | 0.42 µM |  |  |
| O=C(NO)c1ccc(Cn2nc(-c3ccc(F)cc3)cc2Cc2ccccc2)cc1 | 1.028 µM | 0.619 µM | 1.88 µM | > 5 µM |  |  | 0.763 µM | 0.326 µM |  |  |

The next lines start with the values.

| IC50 (Histone deacetylase) | IC50 [1] | IC50 (Histone deacetylase 1) | IC50 (Histone deacetylase 8) | GI50 (HepG2; Homo sapiens, HepG2, 96 h) | GI50 (A549; Homo sapiens, A549, 96 h) | IC50 (Histone deacetylase 2) | IC50 [2] | GI50 (HepG2) | GI50 (A549) | SMILES |
| --- | --- | --- | --- | --- | --- | --- | --- | --- | --- | --- |
| 0.644 µM | 0.671 µM | 1.04 µM | > 5 µM | > 100 µM | > 100 µM | 0.883 µM | 0.275 µM |  |  | O=C(CCCCNC(=O)c1cc(-c2ccc(F)cc2)[nH]n1)NO |
| > 5 µM | > 5 µM | > 5 µM | > 5 µM | 76 µM | 46.9 µM | > 5 µM | > 5 µM |  |  | O=C(CCNC(=O)c1cc(-c2ccc(F)cc2)[nH]n1)NO |
| 0.022 µM | 0.009 µM | 0.038 µM | > 5 µM | 38.1 µM | 20.2 µM | 0.017 µM | 0.001 µM |  |  | O=C(NO)c1ccc(CNC(=O)c2cc(-c3ccc(F)cc3)[nH]n2)cc1 |
| 0.165 µM | 0.228 µM | 0.487 µM | > 5 µM | 16.7 µM | 19.2 µM | 0.391 µM | 0.035 µM |  |  | CCc1cc(-c2ccc(F)cc2)nn1Cc1ccc(C(=O)NO)cc1 |
| 1.792 µM | 1.84 µM | 3.61 µM | > 5 µM | 7.76 µM | 16.7 µM | 1.5 µM | 0.069 µM |  |  | CCc1cc(-c2ccc(F)cc2)n(Cc2ccc(C(=O)NO)cc2)n1 |
| 2.603 µM | 1.43 µM | 3.74 µM | > 5 µM | 88 µM | > 100 µM | 1.83 µM | 1.06 µM |  |  | O=C(CCCNC(=O)c1cc(-c2ccc(F)cc2)[nH]n1)NO |
